The list is not random: actives were taken first. Their share in the collection is about 2.3%.
Statin myotox sup – suppression of simvastatin myotoxicity | C2C12 myotubes + simvastatin, ATP luminescence, 48 h; scaled: DMSO 0, geranylgeraniol control 100 | rescue of ATP level, % at 7.49 µM | hit rate 0.78% among 330,000 | AID 602340;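 active means mean ATP rescue above about 67%, or every replicate alone reaching that limit, limit read from the data, passing the limit was not always enough; inconclusive means no clear call, values can overlap the other calls; inactive means mean under the limit and some replicate under it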;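 further: myotubes were challenged with 10 µM simvastatin during compound exposure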
CFTR F508del cor – CFTR F508del correction in bronchial cells. AID 720511. hit rate 0.36% among 350,000. activity (quench increase), % at 7.58 µM. CFBE cells, YFP halide quenching; stimulated with forskolin plus potentiator P3; % fluorescence drop versus neutral controls;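 active means mean added fluorescence quench of at least 8% versus neutral control, with both replicates also reaching 8%; inconclusive means only one of the mean or replicate conditions met; inactive means mean below 8% and not both replicates reaching 8%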;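 further: cells transiently co-express mutant CFTR-F508del with the halide-sensitive YFP; corrector assay measuring rescue of mutant channel to the surface after 24 h compound exposure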
ERp5 inh – blocks human ERp5 reductase activity on insulin. Q15084. ERp5 insulin aggregation, absorbance 650 nm, 90 min. inhibition, % at 9.99 µM. hit rate 0.05% among 350,000. AID 651711;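 active means mean replicate inhibition above about 25%, with every replicate also reaching it, limit read from the data, passing the limit was not always enough; inconclusive means only one of those two criteria met; inactive means neither criterion met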
Target sequence (Q15084 whole entry, looked up): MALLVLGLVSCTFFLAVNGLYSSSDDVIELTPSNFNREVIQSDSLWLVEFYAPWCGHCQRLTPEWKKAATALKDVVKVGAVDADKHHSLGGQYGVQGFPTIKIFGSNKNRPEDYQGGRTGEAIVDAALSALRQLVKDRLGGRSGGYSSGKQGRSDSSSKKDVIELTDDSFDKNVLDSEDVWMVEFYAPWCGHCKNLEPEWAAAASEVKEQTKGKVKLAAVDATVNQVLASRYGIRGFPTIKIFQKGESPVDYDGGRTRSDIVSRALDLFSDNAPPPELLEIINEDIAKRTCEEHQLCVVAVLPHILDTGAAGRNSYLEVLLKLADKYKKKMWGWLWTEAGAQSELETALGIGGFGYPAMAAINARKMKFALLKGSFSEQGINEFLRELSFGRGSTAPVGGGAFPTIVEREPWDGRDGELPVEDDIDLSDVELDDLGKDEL
Cneo AK release – causes C. neoformans cell lysis; hit rate 0.2% among 360,000; AID 651654; lysis activity, % at 15 µM; adenylate kinase release luminescence, 4 h; normalised: neutral wells 0, clomiphene wells 100;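 active means mean lysis activity across replicates of at least 80%, whatever share of replicates individually reach that level; inactive means mean lysis activity below 80%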
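Test system: log-phase Cryptococcus neoformans yeast cells; Quantity: yeast cell density of 5 × 10^6 cells/mL; Buffer or medium: YPD; Doses: single compound concentration per well; Timing: 4 h at 37 °C static, read 1 h later; Measured by: AK luminescence; Read-out basis: lysis from increased AK signal; Control set: Clomiphene as positive control.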
DENV2 CPE – inhibitors of DENV2 cytopathic effect. hit rate 1.7% among 350,000. CPE inhibition, % at 9.99 µM. DENV2-infected cells, cytopathic effect rescue, plate reader; in the data active means CPE inhibition above about 20%, passing the limit was not always enough; inconclusive means no clear call, values can overlap the other calls; tested in BHK-21 cells
PDI inh – blocks human protein disulfide isomerase activity; PDI insulin aggregation turbidity, A650, 90 min; hit rate 0.052% among 350,000; P07237; inhibition, % at 10 µM;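 active means mean inhibition across replicates of 30% or more, whatever share of single replicates reach that level; inconclusive means mean inhibition below 30% while every single replicate reaches 30%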
A number is an active result; ! = not confirmed by another sample.

Screening C[C@@H]1CCCCO[C@@H](CN(C)C(=O)c2ccncc2)[C@H](C)CN([C@@H](C)CO)C(=O)c2cc(NC(=O)c3ccncc3)ccc2O1 returned CFTR F508del cor inactive, ERp5 inh inactive, Cneo AK release inactive and DENV2 CPE inconclusive.
CC1=C(C(=O)N(C)C)CC(CC(=O)NC2CCCCC2)C(=O)N1Cc1ccc(C(C)(C)C)cc1 (stereo not drawn) was read as Statin myotox sup inactive, CFTR F508del cor inactive, ERp5 inh inactive, Cneo AK release inactive, DENV2 CPE 43 and PDI inh inactive.
COc1ccc(-c2cn(CC[C@@H]3CC[C@H](NC(=O)Cc4ccccn4)[C@@H](CO)O3)nn2)cc1 was read as Statin myotox sup inactive, CFTR F508del cor inactive, ERp5 inh inactive, Cneo AK release inactive and DENV2 CPE 22.4!.
For CCOc1ccc(NC(=O)COc2ccc(N3CC(C(N)=O)CC3=O)cc2)cc1 (stereo not drawn) the results were Statin myotox sup inactive, CFTR F508del cor inactive, ERp5 inh inactive, Cneo AK release inactive, DENV2 CPE inactive and PDI inh inactive.
C/C=C/c1ccc([C@@H]2[C@@H](CO)N(C(=O)C3CC3)[C@H]2CN(C)C(=O)CN(C)C)cc1 was read as Statin myotox sup inactive, CFTR F508del cor inactive, ERp5 inh inactive, Cneo AK release inactive and DENV2 CPE inactive.
O=C(CC1CC1)N1CC2(C1)[C@H](c1ccccc1)[C@@H](CO)N2C(=O)c1cnccn1 was read as CFTR F508del cor inactive, ERp5 inh inactive and DENV2 CPE inactive.
COc1cccc(C(=O)Nc2sc3c(c2C#N)CCN(C(C)=O)C3)c1 was read as CFTR F508del cor 14, ERp5 inh inactive, DENV2 CPE inactive and PDI inh inactive.
`C[C@@H]1CN([C@H](C)CO)S(=O)(=O)c2ccc(-c3cccc(F)c3)cc2O[C@@H]1CN(C)S(C)(=O)=O` gave Statin myotox sup inactive, ERp5 inh inactive, Cneo AK release inactive and DENV2 CPE inactive.
For O=C(CN1CCOCC1)NCC[C@@H]1CC[C@@H](NC(=O)Nc2ccc(F)cc2)[C@@H](CO)O1 the results were Statin myotox sup inactive, CFTR F508del cor inactive, ERp5 inh inactive, Cneo AK release inactive and DENV2 CPE 24.
C[C@@H]1CN([C@H](C)CO)C(=O)c2cccc(NC(=O)Nc3ccccc3)c2O[C@H]1CN(C)S(=O)(=O)c1cccs1 was read as CFTR F508del cor inactive.
`C#CCOCCOCCOCCNc1nc(N2CCN(C(=O)[C@H](CC(N)=O)n3cc(C(N)[C@@H](C)CC)nn3)CC2)nc(N2CCN(C(=O)[C@H](CCCCN)n3cc([C@@H](N)CC(N)=O)nn3)CC2)n1` (stereo partly drawn) gave Statin myotox sup inactive, CFTR F508del cor inactive, ERp5 inh inactive, Cneo AK release inactive, DENV2 CPE inactive and PDI inh inactive.
OC[C@H]1CC[C@@H]2O[C@H](CCc3ccc(-c4ccccc4)cc3)[C@@H](n3cc(C4CC4)nn3)C[C@@H]2O1 was read as CFTR F508del cor inactive, ERp5 inh inactive and DENV2 CPE 53.
`C[C@@H]1CN([C@H](C)CO)C(=O)c2cc(NC(=O)C3CCCCC3)ccc2O[C@@H](C)CCCCO[C@@H]1CN(C)CC1CCCCC1` gave CFTR F508del cor inactive, ERp5 inh inactive, Cneo AK release inactive and DENV2 CPE inactive.
`Cc1ccc(S(=O)(=O)N[C@H]2CC[C@@H](CCn3cc(-c4cccc(F)c4)nn3)O[C@H]2CO)cc1` gave Statin myotox sup inactive, CFTR F508del cor inactive, ERp5 inh inactive, Cneo AK release inactive and DENV2 CPE 34.
Screening COc1ccc(NC(=O)N(C)C[C@@H]2Oc3cc(-c4cccc(C(=O)N(C)C)c4)ccc3S(=O)(=O)N([C@@H](C)CO)C[C@@H]2C)cc1 returned Statin myotox sup inactive, CFTR F508del cor inactive, ERp5 inh inactive, Cneo AK release inactive and DENV2 CPE inactive.
Screening CN(C)CCNc1ccc2ncn3c4ccc(O)cc4c(=O)c1c23 returned CFTR F508del cor 21, ERp5 inh inactive, DENV2 CPE inactive and PDI inh inactive.
Screening C[C@@H]1CN([C@H](C)CO)C(=O)c2cc(NC(=O)Nc3ccccc3)ccc2O[C@@H](C)CCCCO[C@H]1CN(C)Cc1ccncc1 returned CFTR F508del cor inactive, ERp5 inh inactive, Cneo AK release inactive and DENV2 CPE inactive.
Screening CCCC(=O)Nc1ccc2c(c1)c1ccccc1n2CC returned ERp5 inh inactive, DENV2 CPE inactive and PDI inh inactive.
C[C@H](CO)N1C[C@H](C)[C@@H](CN(C)Cc2ccc(C(=O)O)cc2)Oc2ccc(NC(=O)C3CC3)cc2C1=O was read as Statin myotox sup inactive, CFTR F508del cor inactive, ERp5 inh inactive, Cneo AK release inactive and DENV2 CPE inactive.
Screening C[C@H]1CCCCO[C@H](CN(C)C(=O)Nc2ccc(F)cc2)[C@@H](C)CN([C@@H](C)CO)C(=O)c2cc(NS(=O)(=O)c3cccs3)ccc2O1 returned Statin myotox sup inactive, CFTR F508del cor inactive, ERp5 inh inactive, Cneo AK release inactive and DENV2 CPE 26.6.
`CCNC(=O)Nc1ccc2c(c1)C(=O)N(C)[C@H]1CC[C@@H](CC(=O)NCc3ccccc3F)O[C@@H]1CO2` gave Statin myotox sup inactive, CFTR F508del cor inactive, ERp5 inh inactive, Cneo AK release inactive and DENV2 CPE inactive.
Screening C[C@@H]1CN([C@H](C)CO)C(=O)Cc2cc(NC(=O)Cc3cn(C)c4ccccc34)ccc2O[C@@H]1CN(C)Cc1ccc2c(c1)OCO2 returned Statin myotox sup 85.8, CFTR F508del cor inactive, ERp5 inh inactive, Cneo AK release inactive and DENV2 CPE inactive.
`C#CCOCCOCCOCCNc1nc(N2CCN(C(=O)[C@H](Cc3cc4ccccc4[nH]3)n3cc(C(N)CC(C)C)nn3)CC2)nc(N2CCN(C(=O)[C@H](CCC(=O)O)n3cc(C(N)[C@H](C)CC)nn3)CC2)n1` (stereo partly drawn) gave Statin myotox sup inactive, Cneo AK release inactive and PDI inh inactive.
`O=C(C[C@@H]1CC[C@H]2[C@@H](COC[C@H](O)CN2Cc2ccc(Oc3ccccc3)cc2)O1)Nc1nccs1` gave Statin myotox sup inactive, CFTR F508del cor inactive, ERp5 inh inactive, Cneo AK release 88 and DENV2 CPE inactive.
CCOc1ccc(N(CC(=O)NC2CCCC(C)C2C)S(=O)(=O)c2c(C)noc2C)cc1 (stereo not drawn) was read as Statin myotox sup inactive, CFTR F508del cor inactive, ERp5 inh inactive, Cneo AK release inactive, DENV2 CPE 26 and PDI inh inactive.
For COc1ccc(NC(=O)N(C)C[C@@H]2OCCCC[C@H](C)Oc3ccc(NC(=O)Nc4ccc5c(c4)OCO5)cc3C(=O)N([C@H](C)CO)C[C@@H]2C)cc1 the results were Statin myotox sup inactive, CFTR F508del cor inactive, ERp5 inh inactive, Cneo AK release 92 and DENV2 CPE inactive.
For Cc1c(C(=O)NCc2ccc(C#N)cc2)sc(=O)n1Cc1ccccn1 the results were Statin myotox sup inactive, CFTR F508del cor inactive, ERp5 inh inactive, Cneo AK release inactive, DENV2 CPE 21.3 and PDI inh inactive.
Screening COc1ccc(NC(=O)N(C)C[C@H]2Oc3ccc(NC(=O)C4CC4)cc3CC(=O)N([C@H](C)CO)C[C@@H]2C)cc1 returned Statin myotox sup inactive, CFTR F508del cor inactive, ERp5 inh inactive, Cneo AK release inactive and DENV2 CPE 24.

High-throughput results as filed in PubChem BioAssay.
